Source: ChEMBL document CHEMBL1123848, “Role of the (acyloxy)methyl moiety in eliciting the adrenergic beta-blocking activity of 3-(acyloxy)propanolamines” (J Med Chem, 1987)

Columns and labels:
[1] = target: Beta-2 adrenergic receptor (Cavia porcellus, UniProt Q8K4Z4); assay: (§1) Antagonist activity against beta-2 adrenergic receptor in isolated guinea pig trachea; type: functional, tissue-based; conditions: read-out: pA2 (converted)
[2] = target: Beta-2 adrenergic receptor (Cavia porcellus) (UniProt Q8K4Z4); assay: as §1; type: functional, tissue-based
Beta-2 adrenergic receptor (Cavia porcellus), sequence (Q8K4Z4 whole entry, looked up): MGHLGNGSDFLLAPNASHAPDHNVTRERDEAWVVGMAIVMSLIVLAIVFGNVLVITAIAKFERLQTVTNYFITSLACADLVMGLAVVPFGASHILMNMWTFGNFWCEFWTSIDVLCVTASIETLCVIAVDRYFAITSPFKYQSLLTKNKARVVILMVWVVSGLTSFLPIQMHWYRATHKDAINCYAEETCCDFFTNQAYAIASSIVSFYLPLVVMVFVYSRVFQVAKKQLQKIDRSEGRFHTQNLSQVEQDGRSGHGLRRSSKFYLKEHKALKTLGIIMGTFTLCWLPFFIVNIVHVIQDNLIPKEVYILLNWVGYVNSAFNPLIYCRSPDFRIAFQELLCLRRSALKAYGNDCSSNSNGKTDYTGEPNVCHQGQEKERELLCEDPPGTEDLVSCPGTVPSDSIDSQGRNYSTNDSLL

[3] = target: Beta-1 adrenergic receptor (Cavia porcellus) (UniProt B0FL73); assay: (§2) Antagonist activity against beta-1 adrenergic receptor in isolated guinea pig atria; type: functional
Beta-1 adrenergic receptor (Cavia porcellus), sequence (B0FL73 1-467): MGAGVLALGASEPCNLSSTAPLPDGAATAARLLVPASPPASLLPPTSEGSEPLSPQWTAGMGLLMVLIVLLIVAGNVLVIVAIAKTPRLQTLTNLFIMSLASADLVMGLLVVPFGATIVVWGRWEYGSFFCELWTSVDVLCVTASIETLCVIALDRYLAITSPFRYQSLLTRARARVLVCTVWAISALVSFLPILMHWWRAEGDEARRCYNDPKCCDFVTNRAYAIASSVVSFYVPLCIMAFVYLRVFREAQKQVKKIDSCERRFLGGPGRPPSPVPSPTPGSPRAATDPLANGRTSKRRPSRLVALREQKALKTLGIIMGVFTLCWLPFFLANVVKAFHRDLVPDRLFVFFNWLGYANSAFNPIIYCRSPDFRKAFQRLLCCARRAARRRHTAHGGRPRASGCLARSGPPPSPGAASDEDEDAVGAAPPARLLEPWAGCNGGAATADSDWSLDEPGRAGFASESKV
How it was run: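 Atria from adult male guinea pigs (300–350 g), stabilized 45 min in Tyrode solution. Isoprenaline dose-effect curve by single doses, each run to maximal response. Antagonist added at increasing concentrations with 15 min contact per dose; solutions freshly prepared. Percent inhibition of the maximal agonist response measured; pA2 (50% reduction) and pA10 (90%) calculated by the Arunlakshana–Schild method.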

[4] = target: Beta-1 adrenergic receptor (Cavia porcellus, UniProt B0FL73); assay: as §2; type: functional; conditions: read-out: pA2 (converted)
Beta-1 adrenergic receptor, sequence (B0FL73 whole entry): as the sequence (B0FL73 1-467) above
How it was run: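 Atria from adult male guinea pigs (300–350 g), stabilized 45 min in Tyrode solution. Isoprenaline dose-effect curve by single doses, each run to maximal response. Antagonist added at increasing concentrations with 15 min contact per dose; solutions freshly prepared.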

Beta-2 adrenergic receptor, sequence (Q8K4Z4 whole entry): as the sequence (Q8K4Z4 whole entry, looked up) above

Row | SMILES | Kb [1] | pA10 [2] | pA10 [3] | Kb [4]
1 | CC(C)(C)NCC(O)COC(=O)C1CCCCC1 (stereo not given) | 2.51 µM | 4.71 | 4.22 | 7.94 µM
2 | CC(C)NCC(O)COC(=O)c1ccc2c(c1)OCO2 (stereo not given) | – | – | – | 0.126 µM
3 | CC(C)NCC(O)COC(=O)C1CCCCC1 (stereo not given) | 2.29 µM | 4.62 | 4.2 | 12.3 µM
4 | CC(C)NCC(O)COC(=O)Cc1cccs1 (stereo not given) | 10 µM | 4.35 | 4.28 | 11 µM
5 | CC(C)NCC(O)COC(=O)C(C)C (stereo not given) | 4.27 µM | 4.52 | 3.9 | 26.9 µM
6 | COc1ccc(OC)c(C(O)C(C)NC(C)(C)C)c1 (stereo not given) | – | 5.96 | 3.98 | –
7 | CC(C)(C)NCC(O)COC(=O)c1cccs1 (stereo not given) | 0.0191 µM | 6.82 | 5.42 | 0.457 µM
8 | CCC(=O)OCC(O)CNC(C)(C)C (stereo not given) | 26.3 µM | 3.79 | 3.74 | 28.2 µM
9 | CC(C)C(=O)OCC(O)CNC(C)(C)C (stereo not given) | 28.8 µM | 3.94 | 4.1 | 11.5 µM
10 | CC(C)NCC(O)COC(=O)c1cccs1 (stereo not given) | 0.468 µM | 5.54 | 5.11 | 1.58 µM
